Legend:
MS2 coat protein [1] = test: apparent Kd, MS2 coat protein; higher = weaker binding; RNA-MaP array; settings: designed as: OFF switch for flavin mononucleotide
In short: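 Incubations were done at room temperature with fluorescently labeled MS2 coat protein at 1.5 nM to 3 μM and designed RNAs transcribed on an Illumina sequencing chip from sequenced DNA templates, with or without input ligand. Apparent Kd is the median of binding curves fitted for each cluster. Designs with fewer than 10 measured clusters were excluded.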

MS2 coat protein [2] = test: apparent Kd, MS2 coat protein; higher = weaker binding; RNA-MaP array; FMN 200 µM where present
In short: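 Green signal was scaled to red-channel RNA signal and control-cluster median Fmax, and the apparent Kd was taken as the median of filtered per-cluster binding-curve fits. The binding series used SNAP-549-labelled MS2 coat protein from 0.7 or 1.5 nM, doubling to 3 µM, on designs transcribed by stalled E. coli RNA polymerase on Illumina sequencing-chip clusters. Each series ran without and then with constant ligand in 100 mM Tris-HCl pH 7.5, 80 mM KCl, 4 mM MgCl2, BSA, DTT, yeast tRNA and Tween-20.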

[3] = ligand present: flavin mononucleotide
[4] = designed as: OFF switch for flavin mononucleotide, no ligand
[5] = ligand present: flavin mononucleotide, designed as: OFF switch for flavin mononucleotide
[6] = designed as: ON switch for flavin mononucleotide, no ligand
[7] = ligand present: flavin mononucleotide, designed as: ON switch for flavin mononucleotide

Sequence	apparent Kd (MS2 coat protein [2]; [4])	apparent Kd (MS2 coat protein [2]; [5])	also measured
AUGUGAUAGGAGAAGGGCUGUCCAUGGACAUCACAGUACAUCCACAUGAGGAUCACCCAUGUUAAGCAGGAUAUCCUGUCGUGU			apparent Kd (MS2 coat protein [1]; no ligand): 27.2 nM; apparent Kd (MS2 coat protein [1]; [3]): 58.9 nM
AUCACUGAGCGAGGAUAUUAUUUCAAAUCAACGACGAUCCUACACAUGAGGAUCACCCAUGUUAGUAAGAAGGCGCGCCAGAUG			apparent Kd (MS2 coat protein [1]; no ligand): 62.5 nM; apparent Kd (MS2 coat protein [1]; [3]): 93.5 nM
CAGGGUCGUAUUCAGCCCGUCCACAUGAGGAUCACCCAUGUCAAGGAUAUAGCUUAAAAUACAAACUAGAAGGUGACGCUGGGU	21.7 nM	83.8 nM	
CCACGGUAUGUAGGAUAUGCAUAGCAUUGCUAUGCAGAAGGACAUGAGGAUCACCCAUGUAUGUAUUCCAUACUAAUCCCGUGA	5.96 nM	5.3 nM	
CGGAGGUCAGGAUAUGCAUGGCGGGACUUGCGUCGUGGCGUGCAGAAGGGACAUGAGGAUCACCCAUGUGGAGA	83.2 nM	259 nM	
UUAAAUCAUGUAGGAUAUGCAUGGCGAAGCUACGCAGAAGGACAUGAGGAUCACCCAUGUUCUAGCUACCGGAUACGGUGGCAA	21.5 nM	87.4 nM	
CCGCGCUGUCGAGAGGAUAUGCGGUGAUGGACAUGAGGAUCACCCAUGUUAGCGAUAGCAUUACUGUAGAAGGCUCUACGGCGGC			apparent Kd (MS2 coat protein [2]; [6]): 16.6 nM; apparent Kd (MS2 coat protein [2]; [7]): 17.3 nM
CUAUUUAAGCAGAAGGCGUGGGAAAGAUUUACACGAGGAUAUGCGAUAACGGCGUAUGACAUGAGGAUCACCCAUGUACGUGCG			apparent Kd (MS2 coat protein [2]; [6]): 7.22 nM; apparent Kd (MS2 coat protein [2]; [7]): 4.47 nM
UUGUGCUUAGAGAAGGUUCAAACUACAUAUUGCGCACAUGAGGAUCACCCAUGUUGGUGAAUAAGAAAGGAUAUUUGACUGUAU	131 nM	98 nM	
ACGCUUUGGGAGAAGGUACUUUAAAAUUUUUCCACAUGAGGAUCACCCAUGUAAGGAUAUCCCAUCGUUAAAUAUUCUACAGCA	8.98 nM	7.26 nM	
AUCAGCUCGUCAGGAUAUACGUCACUGCGUCAGCAGUGUGGUGAGAUCACAUGAGGAUCACCCAUGUAGAAGGGACGAGCUGAU	376 nM	300 nM	
AUCAGCUUGACAGGAUAUACAUGUCAGCGAAAGCUGACUAUCUUAAUAACAUGAGGAUCACCCAUGUAGAAGGGUCGAGCUGAU	16.9 nM	26.4 nM	
AUAUCCCGAGGAUAUACAUGAGGAUCACCCAUGUCGGGCCUCUGGCCUAAGGCCGAAAGUAGAAGGUGGGUUUC	177 nM	250 nM	
CCUUAACAUGAGGAUCACCCAUGUGAGGAUAUGAUGCAGCAGUGGUCUACGCUGUGCAUCAGAAGGUACAUGGU	35.9 nM	145 nM	
AAUAUGUUGCAGAAGGCCAUGUUGUGGUAGUGCCUCAUGACAUGAGGAUCACCCAUGUCUGUGAUGGAGGAUAUGCAAUAUAUU	8.15 nM	37 nM	
CAUUAAUUCAUUAUAGUUAUUAUACAGGAUAUGUUACAUGAGGAUCACCCAUGUAUUCAUGGUAAACAGAAGGGUAAUACUAGU	11.1 nM	15.8 nM	
CAGGUAGACUGAGGAUAUACAGACCUAGUCUAUCUAGGUCAAUUAACCACAUGAGGAUCACCCAUGUAGAAGGCAGUCUGCCUG	15.9 nM	21.4 nM	
GCCCAACAUGAGGAUCACCCAUGUAAGGAUAUUGGAUGUGUGUGGAAACAUAUAUAAACGAGAAGGUACAGGGC	38.4 nM	28.9 nM	
AGAUUUGUACAUGAGGAUCACCCAUGUUAAUAGGUGGUUGUCAGAAGGCAUUAAUAGAGAUUUAAUGAGGAUAUGAAUUUACAA			apparent Kd (MS2 coat protein [2]; [6]): 1420 nM; apparent Kd (MS2 coat protein [2]; [7]): 1040 nM
UUUGGGUCAGGAUAUUGUUAGUUUAGUUGUUUGUAUUAGUUCGAGAAGGGACAUGAGGAUCACCCAUGUGGUUA	70.5 nM	77.5 nM	
GGCCUGUUAGGAUAUUAGUAGUAGUCAGAAUAGACUAUUACUGAGAAGGAACAUGAGGAUCACCCAUGUUGGCC	16.5 nM	19.3 nM	
CGGGAUAGGAAGGGCGAAAGCCCACAUGAGGAUCACCCAUGUAGAAGGCGGGCCGCAACGCGGCCCGAGGAUAUACACUAUCCA	6.63 nM	12.7 nM	

Source: the EternaBench riboswitch data
